Data published in ChEMBL document CHEMBL1143238, “Oxazaborolidine derivatives inducing autoinducer-2 signal transduction in Vibrio harveyi” (2008).
Converted amounts (≈) assume the structure as drawn. The source made the active and inactive calls. The calls are words filed in the database; no cut-off is given here.

Tests used:
Vibrio harveyi [1] = test: Antibacterial activity against Vibrio harveyi MM77 mutant after 18 hrs; format: functional
In short: (§1)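 Strains were grown aerobically at 30 °C with shaking in AB medium. Growth was read as OD595 after 18 h incubation. Each experiment was run in triplicate and repeated three times.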

Vibrio harveyi [2] = test: Antibacterial activity against Vibrio harveyi BB886 mutant after 18 hrs; format: functional; in short: as §1
Vibrio harveyi [3] = test: Induction of bioluminescence in Vibrio harveyi BB170 mutant (sensor 1-, sensor 2+) at 600 uM; format: functional, organism-based
In short: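 Strain was grown in AB medium at 30 °C with shaking to 1.5–2.5 · 10^9 CFU/ml (15–16 h), then diluted 1:5000 or 1:10,000 into fresh AB medium containing compound. Incubation was at 30 °C for about 7 h with luminescence monitoring. Light was normalized to CFU or OD595. Fold induction over endogenous luminescence was taken at the minimum-luminescence point (3–4 h). Negative control was fresh AB medium; positive control was 10% v/v BB152 spent medium.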

Vibrio harveyi [4] = test: Antibacterial activity against Vibrio harveyi BB170 mutant after 18 hrs; format: functional; in short: as §1

Structure (SMILES)	MIC (Vibrio harveyi [1]) [mM]	MIC (Vibrio harveyi [2]) [mM]	Activity (Vibrio harveyi [3])	MIC (Vibrio harveyi [4]) [mM]
CC1(C)COB(c2ccccc2)N1	10 (≈ 1750 µg/mL)	5 (≈ 875 µg/mL)		
C[C@H]1[C@@H](c2ccccc2)OB(c2ccccc2)N1C			Active	
C[C@H]1NB(c2ccccc2)O[C@@H]1c1ccccc1	10 (≈ 2370 µg/mL)	10 (≈ 2370 µg/mL)		10 (≈ 2370 µg/mL)
CCCCB1O[C@H](c2ccccc2)[C@H](C)N1C	10 (≈ 2310 µg/mL)	10 (≈ 2310 µg/mL)		
